Test results reported in ChEMBL document CHEMBL1125894, “Dual-action cephalosporins: cephalosporin 3'-quaternary ammonium quinolones” (1991).
Converted amounts (≈) assume the structure as drawn.

Tests used:
Serratia marcescens [1] = experiment: In vitro antibacterial activity against Serratia marcescens SM; assay type: functional
Outline: (§1)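 Serial 2-fold dilutions in the NCCLS broth microdilution method for aerobic nonfastidious organisms, with an 18-h incubation. The value is reported as the minimum inhibitory concentration (MIC).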

Pseudomonas aeruginosa [2] = experiment: In vivo activity in murine against Pseudomonas aeruginosa 5712 infection after sc administration.; assay type: functional; conditions: Pseudomonas aeruginosa, sc; read-out: ED50
Outline: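 Mouse protection test in CD1 Swiss albino mice (18–20 g) infected intraperitoneally with 0.5 mL of diluted P. aeruginosa suspension. Mice received 1.0 mL subcutaneously at the neck base within 5 min of infection and a second treatment 3 h after infection. Doses ranged from 0.05 to 250 mg/kg, with six mice per group. ED50 was calculated by the Reed–Muench method.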

Streptococcus pyogenes [3] = experiment: In vitro antibacterial activity against Streptococcus pyogenes 4; assay type: functional
Outline: (§2)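 Broth macrodilution with serial 2-fold dilutions in cation-supplemented Mueller-Hinton broth containing 10% goat serum. The value is reported as the MIC.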

[4] = biological target: T1, Penicillin-binding protein 1B (Escherichia coli K-12) (UniProt P02919); experiment: Concentration required for 90% inhibition against 90 kDa penicillin-binding protein 1b binding using [14C]-Pen G as the radioligand.
T1 sequence (whole entry): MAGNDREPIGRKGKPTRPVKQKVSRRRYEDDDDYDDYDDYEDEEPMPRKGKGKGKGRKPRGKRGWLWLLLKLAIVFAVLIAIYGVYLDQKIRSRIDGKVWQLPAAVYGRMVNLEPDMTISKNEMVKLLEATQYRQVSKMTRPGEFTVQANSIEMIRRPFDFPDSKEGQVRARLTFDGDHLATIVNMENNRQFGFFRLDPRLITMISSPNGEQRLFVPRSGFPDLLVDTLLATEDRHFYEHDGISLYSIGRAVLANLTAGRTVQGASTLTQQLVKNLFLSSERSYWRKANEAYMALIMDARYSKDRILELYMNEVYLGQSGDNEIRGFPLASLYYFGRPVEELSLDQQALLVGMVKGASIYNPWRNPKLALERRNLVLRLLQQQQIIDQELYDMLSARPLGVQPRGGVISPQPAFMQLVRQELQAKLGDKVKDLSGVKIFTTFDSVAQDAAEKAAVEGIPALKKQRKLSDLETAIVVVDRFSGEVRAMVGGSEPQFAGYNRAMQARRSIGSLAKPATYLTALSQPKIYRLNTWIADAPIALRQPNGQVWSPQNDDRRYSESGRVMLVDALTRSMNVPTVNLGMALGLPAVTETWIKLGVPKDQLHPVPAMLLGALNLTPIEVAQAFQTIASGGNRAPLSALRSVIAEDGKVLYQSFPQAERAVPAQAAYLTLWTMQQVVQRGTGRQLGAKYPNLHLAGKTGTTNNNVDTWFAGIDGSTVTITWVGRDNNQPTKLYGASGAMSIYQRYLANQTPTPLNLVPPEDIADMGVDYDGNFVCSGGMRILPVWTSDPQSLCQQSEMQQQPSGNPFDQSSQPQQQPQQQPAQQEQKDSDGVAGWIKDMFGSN
Outline: (§3)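 Solubilized membranes from sonicated E. coli DC-0 were used. PBP binding was measured as inhibition of [14C]penicillin G binding to each PBP.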

Escherichia coli [5] = experiment: Antibacterial activity against Escherichia coli DC-O; assay type: functional; outline: as §1
[6] = biological target: T2, Penicillin-binding protein 1A (Escherichia coli K-12) (UniProt P02918); experiment: Concentration required for 90% inhibition against 90 kDa penicillin-binding protein 1a binding using [14C]-Pen G as the radioligand.; outline: as §3
T2 sequence (whole entry): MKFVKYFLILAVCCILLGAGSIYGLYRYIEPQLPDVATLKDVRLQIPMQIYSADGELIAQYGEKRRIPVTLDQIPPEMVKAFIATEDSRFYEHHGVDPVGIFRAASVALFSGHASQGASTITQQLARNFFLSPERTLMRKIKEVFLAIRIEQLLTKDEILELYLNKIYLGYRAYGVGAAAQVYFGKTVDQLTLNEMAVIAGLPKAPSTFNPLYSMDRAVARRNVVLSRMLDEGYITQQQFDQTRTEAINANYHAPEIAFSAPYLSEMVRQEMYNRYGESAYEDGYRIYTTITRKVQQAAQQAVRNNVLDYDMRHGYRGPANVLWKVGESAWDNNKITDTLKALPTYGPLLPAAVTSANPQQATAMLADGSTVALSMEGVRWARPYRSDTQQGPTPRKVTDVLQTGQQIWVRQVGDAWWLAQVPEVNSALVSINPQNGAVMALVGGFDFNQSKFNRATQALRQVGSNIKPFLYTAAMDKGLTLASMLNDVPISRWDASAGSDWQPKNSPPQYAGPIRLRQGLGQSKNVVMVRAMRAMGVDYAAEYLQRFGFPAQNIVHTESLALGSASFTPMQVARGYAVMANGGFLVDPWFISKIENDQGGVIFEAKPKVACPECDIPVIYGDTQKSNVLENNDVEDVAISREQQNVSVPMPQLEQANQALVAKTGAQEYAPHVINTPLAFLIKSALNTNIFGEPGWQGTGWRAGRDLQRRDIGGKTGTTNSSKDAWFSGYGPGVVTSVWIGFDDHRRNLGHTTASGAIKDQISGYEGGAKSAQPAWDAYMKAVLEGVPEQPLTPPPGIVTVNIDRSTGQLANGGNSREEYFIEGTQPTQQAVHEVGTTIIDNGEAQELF

Streptococcus pyogenes [7] = experiment: In vivo activity in murine against Streptococcus pyogenes 4 infection after sc administration.; assay type: functional
Outline: (§4)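 Mouse protection test in CD1 Swiss albino mice (18–20 g). Mice were infected intraperitoneally with 0.5 mL of a diluted bacterial suspension, then treated within 5 min with one 1.0 mL subcutaneous dose at the dorsal base of the neck. Doses ranged from 0.05 to 250 mg/kg, with six mice per group. ED50 was calculated by the Reed–Muench method.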

Klebsiella pneumoniae = experiment: In vitro antibacterial activity against Klebsiella pneumoniae A; assay type: functional; outline: as §1
Escherichia coli [8] = experiment: In vitro antibacterial activity against Escherichia coli 257; assay type: functional; outline: as §1
Staphylococcus aureus [9] = experiment: In vitro antibacterial activity against Staphylococcus aureus Smith(MS); assay type: functional
Outline: (§5)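 Staphylococci were tested by the standard agar dilution procedure using serial 2-fold dilutions of agent. The value is reported as the MIC.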

Escherichia coli [10] = experiment: Concentration required for 90% inhibition against 60 kDa penicillin-binding protein 3 binding using [14C]-Pen G as the radioligand.; outline: as §3
Streptococcus pneumoniae [11] = experiment: In vivo activity in murine against Streptococcus pneumoniae 6301 infection after sc administration.; assay type: functional; outline: as §4
Serratia marcescens [12] = experiment: In vivo activity in murine against Serratia marcescens SM infection after sc administration.; assay type: functional; outline: as §4
Staphylococcus aureus [13] = experiment: In vitro antibacterial activity against Staphylococcus aureus 95(MR); assay type: functional; outline: as §5
Citrobacter freundii = experiment: In vitro antibacterial activity against Citrobacter freundii BS 16; assay type: functional; outline: as §1
Enterobacter cloacae [14] = experiment: In vitro antibacterial activity against Enterobacter cloacae 5699; assay type: functional; outline: as §1
Streptococcus pneumoniae [15] = experiment: In vitro antibacterial activity against Streptococcus pneumoniae 6301; assay type: functional; outline: as §2
Escherichia coli [16] = experiment: In vivo activity in murine against Escherichia coli 257 infection after sc administration.; assay type: functional; conditions: Escherichia coli, sc; read-out: ED50; outline: as §4
Pseudomonas aeruginosa [17] = experiment: In vitro antibacterial activity against Pseudomonas aeruginosa 5712; assay type: functional; outline: as §1
[18] = biological target: T3, Peptidoglycan D,D-transpeptidase MrdA (Escherichia coli K-12) (UniProt P0AD65); experiment: Concentration required for 90% inhibition against 66 kDa penicillin-binding protein 2 binding using [14C]-Pen G as the radioligand.; outline: as §3
T3 sequence (whole entry): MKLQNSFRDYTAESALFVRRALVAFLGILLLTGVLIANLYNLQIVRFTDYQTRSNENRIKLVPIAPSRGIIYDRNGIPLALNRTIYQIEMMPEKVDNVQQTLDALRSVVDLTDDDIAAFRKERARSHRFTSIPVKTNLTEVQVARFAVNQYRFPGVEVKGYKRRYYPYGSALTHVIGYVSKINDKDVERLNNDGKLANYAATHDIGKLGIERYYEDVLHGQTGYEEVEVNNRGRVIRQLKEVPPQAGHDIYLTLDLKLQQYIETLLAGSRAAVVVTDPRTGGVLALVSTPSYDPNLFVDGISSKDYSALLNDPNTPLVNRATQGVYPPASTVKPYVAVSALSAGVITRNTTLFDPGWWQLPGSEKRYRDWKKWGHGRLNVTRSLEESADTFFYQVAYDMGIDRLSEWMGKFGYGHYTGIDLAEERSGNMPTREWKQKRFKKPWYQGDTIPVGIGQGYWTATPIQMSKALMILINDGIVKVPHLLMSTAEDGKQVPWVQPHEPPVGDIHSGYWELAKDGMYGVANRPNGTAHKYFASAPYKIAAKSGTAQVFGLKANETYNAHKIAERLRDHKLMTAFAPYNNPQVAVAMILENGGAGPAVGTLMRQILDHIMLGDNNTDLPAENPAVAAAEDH

Enterobacter cloacae [19] = experiment: In vitro antibacterial activity against Enterobacter cloacae P99; assay type: functional; outline: as §1

SMILES | MIC (Serratia marcescens [1]) [µg/mL] | MIC (Streptococcus pyogenes [3]) [µg/mL] | Concentration [4] [µg/mL] | MIC (Escherichia coli [5]) [µg/mL] | Concentration [6] [µg/mL] | MIC (Klebsiella pneumoniae) [µg/mL] | MIC (Escherichia coli [8]) [µg/mL] | MIC (Staphylococcus aureus [9]) [µg/mL] | Concentration (Escherichia coli [10]) [µg/mL] | MIC (Staphylococcus aureus [13]) [µg/mL] | MIC (Citrobacter freundii) [µg/mL] | MIC (Enterobacter cloacae [14]) [µg/mL] | MIC (Streptococcus pneumoniae [15]) [µg/mL] | MIC (Pseudomonas aeruginosa [17]) [µg/mL] | Concentration [18] [µg/mL] | MIC (Enterobacter cloacae [19]) [µg/mL] | further results
CO/N=C(\C(=O)N[C@@H]1C(=O)N2C(C(=O)O)=C(COC(C)=O)CS[C@H]12)c1csc(N)n1 [CEFOTAXIME] | 0.25 (≈ 0.549 µM) | < 0.008 | 0.5 | 0.06 (≈ 0.132 µM) | 0.1 | 0.031 (≈ 0.0681 µM) | 0.031 (≈ 0.0681 µM) | 1 (≈ 2.2 µM) | 0.1 | 128 (≈ 281 µM) | 128 (≈ 281 µM) | 0.125 (≈ 0.274 µM) | 0.016 (≈ 0.0351 µM) | 64 (≈ 141 µM) | 100 | 64 (≈ 141 µM) | ED50 (Pseudomonas aeruginosa [2]): > 250 mg/kg; ED50 (Streptococcus pyogenes [7]): 7 mg/kg; ED50 (Streptococcus pneumoniae [11]): 90 mg/kg; ED50 (Serratia marcescens [12]): > 50 mg/kg; ED50 (Escherichia coli [16]): 0.37 mg/kg
CO/N=C(\C(=O)N[C@@H]1C(=O)N2C(C(=O)O)=C(COC(=O)c3cn(CCF)c4c(F)c(N5CCN(C)CC5)c(F)cc4c3=O)CS[C@H]12)c1csc(N)n1 | 0.125 (≈ 0.163 µM) | < 0.008 | 2 | 0.12 (≈ 0.157 µM) | 0.1 | 0.125 (≈ 0.163 µM) | 0.063 (≈ 0.0824 µM) | 1 (≈ 1.31 µM) | 0.1 | 1 (≈ 1.31 µM) | 0.25 (≈ 0.327 µM) | 0.25 (≈ 0.327 µM) | < 0.008 | 16 (≈ 20.9 µM) | 100 | 0.125 (≈ 0.163 µM) | –
